From ChEMBL document CHEMBL3414525, “Macrocyclic compounds as anti-cancer agents: design and synthesis of multi-acting inhibitors against HDAC, FLT3 and JAK2” (Eur J Med Chem, 2015)
Activity calls are given as the source filed them. The rule behind the calls is not given here.

Key:
[1] = target: Histone deacetylase; experiment: Inhibition of HDAC (unknown origin) using Fluor de Lys substrate after 2 hrs by microplate reader; format: protein assay, Homo sapiens
[2] = target: T1, Receptor-type tyrosine-protein kinase FLT3 (Homo sapiens, UniProt P36888); experiment: Inhibition of human recombinant FLT3 after 1 hr by LanthaScreen assay platform
T1 sequence (P36888 whole entry): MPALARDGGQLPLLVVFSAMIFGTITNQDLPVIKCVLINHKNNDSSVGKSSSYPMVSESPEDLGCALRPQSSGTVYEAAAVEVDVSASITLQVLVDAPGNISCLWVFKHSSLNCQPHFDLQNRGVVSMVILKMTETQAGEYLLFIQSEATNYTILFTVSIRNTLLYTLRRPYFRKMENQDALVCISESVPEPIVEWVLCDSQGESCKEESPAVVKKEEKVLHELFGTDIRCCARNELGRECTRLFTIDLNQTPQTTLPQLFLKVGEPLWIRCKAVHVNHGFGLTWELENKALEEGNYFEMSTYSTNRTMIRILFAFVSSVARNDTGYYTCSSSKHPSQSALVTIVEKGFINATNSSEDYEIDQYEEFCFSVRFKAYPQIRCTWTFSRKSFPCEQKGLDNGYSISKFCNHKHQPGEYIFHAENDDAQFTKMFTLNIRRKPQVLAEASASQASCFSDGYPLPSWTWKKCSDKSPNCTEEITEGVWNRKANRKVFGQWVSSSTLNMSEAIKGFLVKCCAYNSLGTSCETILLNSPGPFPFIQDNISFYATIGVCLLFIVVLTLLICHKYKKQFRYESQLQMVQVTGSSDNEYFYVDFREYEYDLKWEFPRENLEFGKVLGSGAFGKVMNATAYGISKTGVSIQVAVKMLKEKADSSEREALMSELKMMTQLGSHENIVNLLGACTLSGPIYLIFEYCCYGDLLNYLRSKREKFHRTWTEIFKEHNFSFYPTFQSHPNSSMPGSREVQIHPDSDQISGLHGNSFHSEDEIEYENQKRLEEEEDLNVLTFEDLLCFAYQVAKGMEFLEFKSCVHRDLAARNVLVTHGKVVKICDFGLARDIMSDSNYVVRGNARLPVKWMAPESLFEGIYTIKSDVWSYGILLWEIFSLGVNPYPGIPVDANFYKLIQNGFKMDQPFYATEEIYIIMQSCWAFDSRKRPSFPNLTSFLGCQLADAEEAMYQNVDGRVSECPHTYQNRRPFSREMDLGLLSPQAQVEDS
Procedure, shortened: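 TR-FRET binding format. Recombinant FLT3 incubated 1 h at room temperature with Eu-anti-His antibody, Alexa Fluor 647-labelled kinase tracer 236 and varied compound concentrations. Signal read as the 665/615 nm emission ratio. Values are means ± SD of three independent experiments.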

[3] = target: T2, Tyrosine-protein kinase JAK2 (Homo sapiens, UniProt O60674); experiment: Inhibition of human recombinant JAK2 using Z'LYTETry6 peptide substrate after 1 hr by microplate reader
T2 sequence (O60674 whole entry): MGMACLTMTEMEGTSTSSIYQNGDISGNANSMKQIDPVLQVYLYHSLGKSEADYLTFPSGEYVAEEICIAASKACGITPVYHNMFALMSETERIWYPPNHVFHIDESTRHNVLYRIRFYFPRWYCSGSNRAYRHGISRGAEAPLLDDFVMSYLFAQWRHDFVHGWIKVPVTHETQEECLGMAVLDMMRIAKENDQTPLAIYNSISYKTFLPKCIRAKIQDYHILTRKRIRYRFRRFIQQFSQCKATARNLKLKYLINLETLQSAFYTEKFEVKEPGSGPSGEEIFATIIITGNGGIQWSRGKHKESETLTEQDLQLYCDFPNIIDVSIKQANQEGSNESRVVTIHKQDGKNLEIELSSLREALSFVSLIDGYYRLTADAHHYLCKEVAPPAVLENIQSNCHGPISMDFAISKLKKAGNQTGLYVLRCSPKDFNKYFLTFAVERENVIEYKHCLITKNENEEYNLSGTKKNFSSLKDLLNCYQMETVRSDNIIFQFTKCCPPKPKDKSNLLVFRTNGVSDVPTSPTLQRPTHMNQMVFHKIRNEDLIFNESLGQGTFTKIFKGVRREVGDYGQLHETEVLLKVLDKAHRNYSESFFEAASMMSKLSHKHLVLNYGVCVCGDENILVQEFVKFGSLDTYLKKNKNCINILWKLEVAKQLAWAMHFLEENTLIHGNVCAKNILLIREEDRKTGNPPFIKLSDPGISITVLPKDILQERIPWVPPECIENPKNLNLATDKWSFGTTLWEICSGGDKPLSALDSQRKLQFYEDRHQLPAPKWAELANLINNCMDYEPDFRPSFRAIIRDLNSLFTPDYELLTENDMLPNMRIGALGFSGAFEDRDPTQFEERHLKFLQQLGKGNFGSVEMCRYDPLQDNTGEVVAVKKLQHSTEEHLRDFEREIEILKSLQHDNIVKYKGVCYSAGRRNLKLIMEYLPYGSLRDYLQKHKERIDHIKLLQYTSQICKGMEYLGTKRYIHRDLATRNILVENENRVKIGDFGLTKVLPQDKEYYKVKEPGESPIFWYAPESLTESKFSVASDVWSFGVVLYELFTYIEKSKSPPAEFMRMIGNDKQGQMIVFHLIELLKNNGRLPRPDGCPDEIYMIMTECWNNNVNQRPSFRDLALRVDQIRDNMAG

[4] = Antiproliferative activity against human HL60 cells assessed as growth inhibition after 48 hrs by CellTiter-Glo assay; format: functional; conditions: HL-60, 48 h
[5] = tested on: MV4-11; experiment: Antiproliferative activity against human MV4-11 cells assessed as growth inhibition after 48 hrs by CellTiter-Glo assay; format: functional; conditions: MV4-11, 48 h
[6] = tested on: K562; experiment: Antiproliferative activity against human K562 cells assessed as growth inhibition after 48 hrs by CellTiter-Glo assay; format: functional; conditions: K562, 48 h
[7] = tested on: HEL; experiment: Antiproliferative activity against human HEL cells assessed as growth inhibition after 48 hrs by CellTiter-Glo assay; format: functional
[8] = Antiproliferative activity against human HCT116 cells assessed as growth inhibition after 48 hrs by SRB assay; format: functional; conditions: HCT-116, 48 h
[9] = tested on: MCF7; experiment: Antiproliferative activity against human MCF7 cells assessed as growth inhibition after 48 hrs by SRB assay; format: functional; conditions: MCF7, 48 h
[10] = tested on: MDA-MB-435; experiment: Antiproliferative activity against human MDA-MB-435 cells assessed as growth inhibition after 48 hrs by SRB assay; format: functional; conditions: MDA-MB-435, 48 h
[11] = tested on: NCI-H460; experiment: Antiproliferative activity against human NCI-H460 cells assessed as growth inhibition after 48 hrs by SRB assay; format: functional; conditions: NCI-H460, 48 h
[12] = Antiproliferative activity against human OVCAR5 cells assessed as growth inhibition after 48 hrs by SRB assay; format: functional; conditions: OVCAR-5, 48 h
[13] = target: Histone deacetylase (Homo sapiens) (UniProt Q13547+O15379+Q9UBN7+Q92769+Q9UQL6+Q8WUI4+Q9BY41+Q96DB2+P56524+Q9UKV0+Q969S8); experiment: Induction of HDAC-mediated histone H3 acetylation in human MV4-11 cells after 24 hrs by Western blot analysis; format: cell-based
Procedure, shortened: (§1)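 Cells plated at 0.2 × 10⁶ per mL with or without varied compound concentrations, incubated 24 h, then lysed in whole-cell lysis buffer. Total extracts run on SDS-PAGE and western blotted with antibodies to acetyl-histone H3, acetyl-tubulin, tubulin, phospho-FLT3 Y591, phospho-JAK2 Y1007/1008, phospho-STAT5 Y694 and phospho-AKT T308. HRP-labelled secondary antibodies used for detection.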

[14] = target: Tubulin (Homo sapiens) (UniProt P68371+Q9H4B7+P0DPH7+P68366+Q13509+Q71U36+P04350+Q3ZCM7+P07437+P68363+Q9BQE3+Q6PEY2+Q13885+Q9BVA1+Q9BUF5); experiment: Induction of tubulin acetylation in human MV4-11 cells after 24 hrs by Western blot analysis; format: cell-based; procedure, shortened: as §1
[15] = target: T2, Tyrosine-protein kinase JAK2; experiment: Decrease in JAK2 phosphorylation in human HEL cells at 0.1 to 0.5 uM after 24 hrs by Western blot analysis; format: cell-based; procedure, shortened: as §1
[16] = tested on: MV4-11; experiment: Inhibition of STAT5 phosphorylation in human MV4-11 cells after 24 hrs by Western blot analysis; format: cell-based; procedure, shortened: as §1
[17] = tested on: MV4-11; experiment: Inhibition of AKT phosphorylation in human MV4-11 cells after 24 hrs by Western blot analysis; format: cell-based; procedure, shortened: as §1
[18] = target: Receptor-type tyrosine-protein kinase FLT3 (Homo sapiens) (UniProt P36888); conditions: HEL, 0.1 to 0.5 uM

| SMILES | IC50 [1] | IC50 [2] | IC50 [3] | GI50 [4] | GI50 [5] | GI50 [6] | GI50 [7] | GI50 [8] | GI50 [9] | GI50 [10] | GI50 [11] | GI50 [12] | Activity [13] | Activity [14] | inhibition [15] | inhibition [16] | inhibition [17] | inhibition [18] |
| --- | --- | --- | --- | --- | --- | --- | --- | --- | --- | --- | --- | --- | --- | --- | --- | --- | --- | --- |
| O=C(CCCCCN1C/C=C/CCOc2cccc(c2)-c2ccnc(n2)Nc2cccc(c2)C1)NO | 152 nM | 108 nM | 1040 nM | 2620 nM | 530 nM | 2320 nM | 2260 nM | 1330 nM | 1320 nM | 2630 nM | 1600 nM | 1420 nM |  |  |  |  |  |  |
| O=C(CCCCN1C/C=C/CCOc2cccc(c2)-c2ccnc(n2)Nc2cccc(c2)C1)NO | 251 nM | 180 nM | 293 nM | 3030 nM | 660 nM | 2450 nM | 510 nM | 1530 nM | 1130 nM | 2720 nM | 1770 nM | 1220 nM |  |  |  |  |  |  |
| O=C(CCCCCCC(=O)N1C/C=C/CCOc2cccc(c2)-c2ccnc(n2)Nc2cccc(c2)C1)NO | 310 nM | 1260 nM | 558 nM | 6730 nM | 5890 nM | 4790 nM | 5250 nM |  |  |  |  |  |  |  |  |  |  |  |
| O=C(CCCCCCN1C/C=C/CCOc2cccc(c2)-c2ccnc(n2)Nc2cccc(c2)C1)NO | 87 nM | 87 nM | 686 nM | 1030 nM | 270 nM | 1020 nM | 340 nM | 820 nM | 950 nM | 1770 nM | 1070 nM | 1220 nM | Dose-dependent effect | Dose-dependent effect | Active | Dose-dependent effect | Dose-dependent effect | Dose-dependent effect |
| O=C(CCCCCCCC(=O)N1C/C=C/COCc2cccc(c2)-c2ccnc(n2)Nc2cccc(c2)C1)NO | 334 nM | 272 nM | 835 nM | 1660 nM | 780 nM | 2640 nM | 4780 nM |  |  |  |  |  |  |  |  |  |  |  |
| O=C(CCCCN1C/C=C/COCc2cccc(c2)-c2ccnc(n2)Nc2cccc(c2)C1)NO | 158 nM | 218 nM | 392 nM | 2050 nM | 370 nM | 1830 nM | 490 nM | 810 nM | 1070 nM | 1880 nM | 1420 nM | 1130 nM |  |  |  |  |  |  |
| O=C(CCCCC(=O)N1C/C=C/COCc2cccc(c2)-c2ccnc(n2)Nc2cccc(c2)C1)NO | 402 nM | 221 nM | 547 nM | 4430 nM | 2060 nM | 4970 nM | 2940 nM |  |  |  |  |  |  |  |  |  |  |  |
| O=C(CCCCCCN1C/C=C/COCc2cccc(c2)-c2ccnc(n2)Nc2cccc(c2)C1)NO | 159 nM | 217 nM | 613 nM | 900 nM | 320 nM | 940 nM | 700 nM | 900 nM | 1130 nM | 1500 nM | 1190 nM | 1420 nM |  |  |  |  |  |  |
| O=C(CCCCC(=O)N1C/C=C/CCOc2cccc(c2)-c2ccnc(n2)Nc2cccc(c2)C1)NO | 848 nM | 556 nM | 246 nM | 1270 nM | 1010 nM | 1440 nM | 2110 nM | 1590 nM | 2090 nM | 2410 nM | 2250 nM | 1520 nM |  |  |  |  |  |  |
| O=C(CCCCCN1C/C=C/COCc2cccc(c2)-c2ccnc(n2)Nc2cccc(c2)C1)NO | 123 nM | 288 nM | 594 nM | 2300 nM | 520 nM | 2090 nM | 680 nM |  |  |  |  |  |  |  |  |  |  |  |
| O=C(CCCCCCC(=O)Nc1ccccc1)NO [VORINOSTAT] |  | > 10000 nM | > 10000 nM |  |  |  |  |  |  |  |  |  |  |  |  |  |  |  |
| O=C(CCCCCCCC(=O)N1C/C=C/CCOc2cccc(c2)-c2ccnc(n2)Nc2cccc(c2)C1)NO | 355 nM |  |  | 1950 nM |  | 2020 nM | 6260 nM |  |  |  |  |  |  |  |  |  |  |  |
| O=C(CCCCCCC(=O)N1C/C=C/COCc2cccc(c2)-c2ccnc(n2)Nc2cccc(c2)C1)NO | 293 nM | 833 nM | 684 nM | 2870 nM | 1410 nM | 4390 nM | 5030 nM |  |  |  |  |  |  |  |  |  |  |  |
| CN1C/C=C/CCOc2cccc(c2)-c2ccnc(n2)Nc2cccc(c2)C1 [ZOTIRACICLIB] |  | 42 nM | 170 nM | 1130 nM | 660 nM | 1230 nM | 790 nM |  |  |  |  |  |  |  |  |  |  |  |
